Results published in ChEMBL document CHEMBL1141316, “Lyngbyastatins 5-7, potent elastase inhibitors from Floridian marine cyanobacteria, Lyngbya spp” (J Nat Prod, 2007).
Activity calls are given as the source filed them. The rule behind the calls is not given here.

Experiments:
[1] = species on record: Sus scrofa; experiment: Inhibition of pig trypsin up to 30 uM
Outline: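 Porcine pancreatic trypsin was run as the chymotrypsin assay: 50 mM Tris-HCl/100 mM NaCl/1 mM CaCl2, pH 7.8, with 10 min preincubation with sample in DMSO at 37 °C. Nα-benzoyl-DL-arginine-4-nitroanilide was the substrate. Absorbance at 405 nm was followed every 5 min for 30 min. Tests were done in triplicate, with PMSF as positive control.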

[2] = Inhibition of bovine alpha chymotrypsin; parameters: species or system Bos taurus
Outline: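 Bovine pancreatic alpha-chymotrypsin, 1 mg/mL stock in 50 mM Tris-HCl/100 mM NaCl/1 mM CaCl2, pH 7.8. Enzyme was preincubated with test sample in DMSO at 37 °C for 10 min. Then N-succinyl-Gly-Gly-Phe-p-nitroanilide was added at 0.75 mM final (≈Km). Absorbance rise at 405 nm was read every 5 min for 30 min. Samples were log/2 dilutions from 1 mM to 100 pM stocks, in triplicate, with PMSF as positive control.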

[3] = Inhibition of pig elastase; parameters: species or system Sus scrofa
Outline: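 Porcine pancreatic elastase, 75 µg/mL stock in Tris-HCl pH 8.0. Enzyme was preincubated with test sample (5% DMSO final) at 30 °C for 20 min. Then N-succinyl-Ala-Ala-Ala-p-nitroanilide was added at 1.5 mM final (Km). Absorbance increase at 405 nm was read every 5 min for 30 min. Dilution series in DMSO ran from 1 mM to 100 pM, in triplicate, with PMSF as positive control.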

SMILES | Activity [1] | IC50 [2] | IC50 [3]
C/C=C1\NC(=O)[C@@H](NC(=O)[C@H](CCc2ccc(O)cc2)NC(=O)[C@H](C)NC(=O)[C@H](O)CO)[C@@H](C)OC(=O)[C@H](C(C)C)NC(=O)[C@H](Cc2ccc(O)cc2)N(C)C(=O)[C@H](Cc2ccccc2)N2C(=O)[C@H](CC[C@H]2O)NC1=O [LYNGBYASTATIN 5] | inactive | 2800 nM | 3.2 nM
C/C=C1\NC(=O)[C@@H](NC(=O)[C@H](CCC(N)=O)NC(=O)CCCCC)[C@@H](C)OC(=O)[C@H](C(C)C)NC(=O)[C@H](Cc2ccc(O)cc2)N(C)C(=O)[C@H](Cc2ccccc2)N2C(=O)[C@H](CC[C@H]2O)NC1=O [LYNGBYASTATIN 7] | inactive |  | 
C/C=C1\NC(=O)[C@@H](NC(=O)[C@H](CCc2ccc(O)cc2)NC(=O)[C@H](C)NC(=O)[C@H](O)COS(=O)(=O)O)[C@@H](C)OC(=O)[C@H](C(C)C)NC(=O)[C@H](Cc2ccc(O)cc2)N(C)C(=O)[C@H](Cc2ccccc2)N2C(=O)[C@H](CC[C@H]2OC)NC1=O [LYNGBYASTATIN 6] | inactive | 2500 nM | 3.3 nM
C/C=C1\NC(=O)[C@@H](NC(=O)[C@H](CCC(N)=O)NC(=O)CCC)[C@@H](C)OC(=O)[C@H](C(C)C)NC(=O)[C@H](Cc2ccc(O)cc2)N(C)C(=O)[C@H](Cc2ccccc2)N2C(=O)[C@H](CC[C@H]2O)NC1=O [SOMAMIDE B] | inactive | 4200 nM | 9.5 nM
